The test system of series [1] is Rattus norvegicus. The series can be described thus: Gastrointestinal toxicity in rat assessed ulcer index at 1.38 mmol/kg, po after 6 hrs relative to aspirin. The class given is organism-based. The settings on record: in vivo. The method, boiled down: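 Rats fasted 24 h (water allowed) and dosed orally at 1.38 mmol/kg as a suspension in 1% methylcellulose. Killed 6 h later; stomachs opened along greater curvature, rinsed, and lesions measured by magnifier. Lesions up to 1 mm rated 1, 1–2 mm rated 2, >2 mm rated by length in mm. UI is summed lesion length per stomach averaged over n = 4; mean ± SEM.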

Series [2] has as its system Rattus norvegicus. Description: Antiinflammatory activity against assessed as inhibition of carrageenan-induced foot paw edema in po dosed rat after 3 hrs. The format is functional. The method, boiled down: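 Oral dosing; edema induced by carrageenan in rat paw and measured 3 h after administration. ED50 (µmol/kg) derived from the dose–response.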
A further series addresses T1, 5-lipoxygenase (Solanum tuberosum, UniProt O49150).
T1 sequence (O49150 whole entry): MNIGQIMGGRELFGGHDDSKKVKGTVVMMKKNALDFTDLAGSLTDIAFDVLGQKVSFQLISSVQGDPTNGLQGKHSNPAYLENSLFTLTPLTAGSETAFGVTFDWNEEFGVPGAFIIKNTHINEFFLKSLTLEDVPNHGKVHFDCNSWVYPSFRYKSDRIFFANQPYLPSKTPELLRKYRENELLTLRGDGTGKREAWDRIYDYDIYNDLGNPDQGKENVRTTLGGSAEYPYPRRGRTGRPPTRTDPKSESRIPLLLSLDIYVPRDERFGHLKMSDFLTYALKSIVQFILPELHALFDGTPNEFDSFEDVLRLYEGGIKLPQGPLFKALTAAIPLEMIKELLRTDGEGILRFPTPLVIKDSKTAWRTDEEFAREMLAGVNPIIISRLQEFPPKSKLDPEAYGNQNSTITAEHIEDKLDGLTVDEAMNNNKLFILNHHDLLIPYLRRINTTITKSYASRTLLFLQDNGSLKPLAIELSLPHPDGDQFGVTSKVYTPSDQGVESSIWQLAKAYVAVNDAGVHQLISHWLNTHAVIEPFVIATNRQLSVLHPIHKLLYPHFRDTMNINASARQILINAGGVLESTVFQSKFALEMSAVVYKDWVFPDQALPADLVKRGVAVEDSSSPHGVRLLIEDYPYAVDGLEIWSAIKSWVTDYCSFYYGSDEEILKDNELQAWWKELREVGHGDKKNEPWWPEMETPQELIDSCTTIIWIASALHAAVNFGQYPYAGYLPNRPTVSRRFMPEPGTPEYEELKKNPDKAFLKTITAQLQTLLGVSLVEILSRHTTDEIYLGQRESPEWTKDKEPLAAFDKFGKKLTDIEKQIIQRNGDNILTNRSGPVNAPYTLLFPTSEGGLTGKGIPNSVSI
The series can be described thus: Inhibition of potato 5-LOX after 5 mins by enzyme immuno assay. The method, boiled down:
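Potato 5-LOX inhibition measured with a LOX assay kit. IC50 is the mean of two determinations, deviation from the mean <10%.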

In series [3] the target is T2, Prostaglandin G/H synthase 2 (Homo sapiens, UniProt P35354).
T2 sequence (P35354 whole entry): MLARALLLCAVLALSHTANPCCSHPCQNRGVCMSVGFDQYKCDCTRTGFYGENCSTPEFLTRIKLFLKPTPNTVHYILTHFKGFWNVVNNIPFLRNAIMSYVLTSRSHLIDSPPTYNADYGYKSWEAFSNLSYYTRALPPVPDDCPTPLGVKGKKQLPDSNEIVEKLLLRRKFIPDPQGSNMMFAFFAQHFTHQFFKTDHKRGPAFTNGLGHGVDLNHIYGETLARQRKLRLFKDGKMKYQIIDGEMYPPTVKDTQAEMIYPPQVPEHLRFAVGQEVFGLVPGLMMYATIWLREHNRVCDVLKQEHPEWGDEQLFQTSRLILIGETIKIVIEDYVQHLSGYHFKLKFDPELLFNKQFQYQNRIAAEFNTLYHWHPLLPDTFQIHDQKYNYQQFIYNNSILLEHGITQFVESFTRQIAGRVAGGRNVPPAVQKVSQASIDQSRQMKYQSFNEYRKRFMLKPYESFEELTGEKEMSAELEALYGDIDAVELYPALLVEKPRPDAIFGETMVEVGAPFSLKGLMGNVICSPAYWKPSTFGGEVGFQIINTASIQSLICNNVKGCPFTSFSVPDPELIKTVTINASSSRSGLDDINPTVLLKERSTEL
Description: Inhibition of human recombinant COX-2 by enzyme immuno assay.

The target of series [4] is Prostaglandin G/H synthase 1 (Ovis aries) (UniProt P05979). The series can be described thus: Inhibition of ovine COX-1 by enzyme immuno assay.
Series [5] can be described thus: Selectivity index, ratio of IC50 for ovine COX-1 to IC50 for human recombinant COX-2.
Series [6] relates to Rattus norvegicus. The series can be described thus: Ratio of compound ED50 to aspirin ED50 for inhibition of carrageenan-induced foot paw edema in po dosed rat after 3 hrs. The format is functional. A general note: Carrageenan injected into the paw causes an acute inflammation.
The subject of series [7] is Rattus norvegicus. The series can be described thus: Ratio of compound ED50 to ibuprofen ED50 for inhibition of carrageenan-induced foot paw edema in po dosed rat after 3 hrs. The class given is functional. The method, boiled down:
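Carrageenan-induced paw edema in rats, test compound given orally. […] The ratio compares the compound ED50 with the ibuprofen ED50 from this model.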

Data on 7 molecules can be found in ChEMBL document CHEMBL1156146 (Bioorg Med Chem Lett, 2009).

Calls of active or inactive are those of the source. The calls are words filed in the database; no cut-off is given here.

Broadly, the ED50 is the midpoint of the dose-response relation. The term IC50 denotes the concentration at which inhibition is half-maximal.

As for `CC(=O)Oc1ccccc1C(=O)O` [ASPIRIN], in the series on Rattus norvegicus [1], the UI amounted to 57.4. Also, in the series with Rattus norvegicus [2], the 50% effective dose (ED50) is 716 µmol/kg.

`O=C(O)/C=C/c1ccc(O)c(O)c1` [CAFFEIC ACID] registered a half-maximal inhibitory concentration (IC50) at 5-lipoxygenase of 4 µM.

In the series with Rattus norvegicus [1], `O=C(O)c1ccc(-c2ccn(C(F)F)c(=O)c2)cc1O` showed a UI of 0. The IC50 in series [3] was 4.4 µM; against 5-lipoxygenase it was 4.7 µM; in series [4] it was more than 100 µM. The ED50 in the series with Rattus norvegicus [2] came out at 497 µmol/kg. For the same molecule, the Ratio IC50 in series [5] is more than 22. Further, in the series with Rattus norvegicus [6], the “Ratio ED50” value was found to be 1.4.

As for `CC(=O)NS(=O)(=O)c1cc(-c2ccn(C(F)F)c(=O)c2)ccc1C(=O)O`, the results for the IC50 (in series [3]; at 5-lipoxygenase; in series [4]) were 2.6 µM, 0.28 µM and more than 100 µM, respectively. Moreover, the ED50 in the series on Rattus norvegicus [2] came to 258 µmol/kg. The entries for the “Ratio ED50” value in the series on Rattus norvegicus [7] and in the series with Rattus norvegicus [6] were 1.3 and 2.8, respectively. In addition, the Ratio IC50 in series [5] was more than 38.

In the case of `O=C(O)c1cc(-c2ccn(C(F)F)c(=O)c2)ccc1O`, the UI with Rattus norvegicus [1] came to 0. The half-inhibitory concentration (IC50) worked out at 0.98 µM in series [3], 0.37 µM against 5-lipoxygenase and 15.4 µM in series [4]. The ED50 in the series on Rattus norvegicus [2] was found to be 434 µmol/kg. The Ratio IC50 in series [5] was more than 15. Also, the “Ratio ED50” value in the series on Rattus norvegicus [6] came to 1.6.

Take `CC(=O)NS(=O)(=O)c1ccc(-c2ccn(C(F)F)c(=O)c2)cc1C(=O)O`: the half-maximal inhibitory concentration (IC50) was 17.6 µM in series [3], 0.32 µM against 5-lipoxygenase and more than 100 µM in series [4]. In the series on Rattus norvegicus [2], the ED50 result is “inactive”. Moreover, the Ratio IC50 in series [5] is more than 5.

With `O=C(O)c1cc(-c2ccc(F)cc2F)ccc1O` [DIFLUNISAL], the 50% effective dose (ED50) in the series on Rattus norvegicus [2] is 68 µmol/kg.
